In brackets after ≈: the same amount, converted by molar mass.
How the values were obtained:
Staphylococcus aureus [1] = assay: Antibacterial activity against methicillin-sensitive Staphylococcus aureus ARC516 infected in ip dosed neutropenic CD1 mouse thigh model assessed as decrease in bacterial viable counts after 24 hrs; format: functional, organism-based; details: Thigh muscle
Staphylococcus aureus [2] = assay: Antibacterial activity against methicillin-sensitive Staphylococcus aureus ARC516 infected in neutropenic CD1 mouse thigh model assessed as decrease in bacterial viable counts at 30 mg/kg, ip after 24 hrs; format: functional; details: route intraperitoneal
Staphylococcus aureus [3] = assay: Antibacterial activity against methicillin-sensitive Staphylococcus aureus ARC516 infected in neutropenic CD1 mouse thigh model assessed as decrease in bacterial viable counts at 30 mg/kg, ip q24; format: functional; details: route intraperitoneal
[4] = AUC in methicillin-sensitive Staphylococcus aureus ARC516 infected in neutropenic CD1 mouse thigh model at 30 mg/kg, ip q24; format: ADME, organism-based; set-up: dose 30 mg/kg, route intraperitoneal; details: in vivo
Staphylococcus aureus [5] = assay: Antibacterial activity against methicillin-sensitive Staphylococcus aureus ARC516 infected in ip dosed neutropenic CD1 mouse thigh model assessed as decrease in bacterial viable counts treated for q24; format: functional; details: ARC516, Thigh muscle
Staphylococcus aureus [6] = assay: Antimicrobial activity against Staphylococcus aureus by broth microdilution/CLSI method; format: functional
Staphylococcus aureus [7] = assay: Antimicrobial activity against methicillin-resistant Staphylococcus aureus by broth microdilution/CLSI method; format: functional
Enterococcus faecalis = assay: Antimicrobial activity against vancomycin-resistant Enterococcus faecalis by broth microdilution/CLSI method; format: functional
Enterococcus faecium [8] = assay: Antimicrobial activity against Enterococcus faecium by broth microdilution/CLSI method; format: functional
Enterococcus faecium [9] = assay: Antimicrobial activity against vancomycin-resistant Enterococcus faecium by broth microdilution/CLSI method; format: functional
Haemophilus influenzae = assay: Antimicrobial activity against amoxicillin-resistant Haemophilus influenzae by broth microdilution/CLSI method; format: functional
Staphylococcus aureus [10] = assay: Antimicrobial activity against Staphylococcus aureus ARC516 by broth microdilution/CLSI method; format: functional
Staphylococcus aureus [11] = assay: Antimicrobial activity against 2 times drug resistance selected Staphylococcus aureus ARC516-1F by broth microdilution/CLSI method; format: functional
Staphylococcus aureus [12] = assay: Antimicrobial activity against Staphylococcus aureus ARC1692 by broth microdilution/CLSI method; format: functional
Staphylococcus aureus [13] = assay: Antimicrobial activity against 2 times drug resistance selected Staphylococcus aureus ARC1692-2F by broth microdilution/CLSI method; format: functional
Staphylococcus aureus [14] = assay: Antimicrobial activity against Staphylococcus aureus ARC2381 by broth microdilution/CLSI method; format: functional
Staphylococcus aureus [15] = assay: Antimicrobial activity against 2 times drug resistance selected Staphylococcus aureus ARC2381-2F by broth microdilution/CLSI method; format: functional
Staphylococcus aureus [16] = assay: Antimicrobial activity against 2 times drug resistance selected Staphylococcus aureus ARC2398-1F by broth microdilution/CLSI method; format: functional
Staphylococcus aureus [17] = assay: Antimicrobial activity against 2 times drug resistance selected Staphylococcus aureus ARC2398-2F by broth microdilution/CLSI method; format: functional
Staphylococcus aureus [18] = assay: Ratio of MIC for 2 times drug resistance selected Staphylococcus aureus ARC516-2F to MIC for Staphylococcus aureus ARC516; format: functional
Staphylococcus aureus [19] = assay: Ratio of MIC for 2 times drug resistance selected Staphylococcus aureus ARC2398-1F to MIC for Staphylococcus aureus ARC2398; format: functional
Staphylococcus aureus [20] = assay: Ratio of MIC for 2 times drug resistance selected Staphylococcus aureus ARC2398-2F to MIC for Staphylococcus aureus ARC2398; format: functional
[21] = molecular target: Voltage-gated inwardly rectifying potassium channel KCNH2 (Homo sapiens, UniProt Q12809); assay: Inhibition of human ERG at 100 uM
Voltage-gated inwardly rectifying potassium channel KCNH2, sequence (Q12809 whole entry): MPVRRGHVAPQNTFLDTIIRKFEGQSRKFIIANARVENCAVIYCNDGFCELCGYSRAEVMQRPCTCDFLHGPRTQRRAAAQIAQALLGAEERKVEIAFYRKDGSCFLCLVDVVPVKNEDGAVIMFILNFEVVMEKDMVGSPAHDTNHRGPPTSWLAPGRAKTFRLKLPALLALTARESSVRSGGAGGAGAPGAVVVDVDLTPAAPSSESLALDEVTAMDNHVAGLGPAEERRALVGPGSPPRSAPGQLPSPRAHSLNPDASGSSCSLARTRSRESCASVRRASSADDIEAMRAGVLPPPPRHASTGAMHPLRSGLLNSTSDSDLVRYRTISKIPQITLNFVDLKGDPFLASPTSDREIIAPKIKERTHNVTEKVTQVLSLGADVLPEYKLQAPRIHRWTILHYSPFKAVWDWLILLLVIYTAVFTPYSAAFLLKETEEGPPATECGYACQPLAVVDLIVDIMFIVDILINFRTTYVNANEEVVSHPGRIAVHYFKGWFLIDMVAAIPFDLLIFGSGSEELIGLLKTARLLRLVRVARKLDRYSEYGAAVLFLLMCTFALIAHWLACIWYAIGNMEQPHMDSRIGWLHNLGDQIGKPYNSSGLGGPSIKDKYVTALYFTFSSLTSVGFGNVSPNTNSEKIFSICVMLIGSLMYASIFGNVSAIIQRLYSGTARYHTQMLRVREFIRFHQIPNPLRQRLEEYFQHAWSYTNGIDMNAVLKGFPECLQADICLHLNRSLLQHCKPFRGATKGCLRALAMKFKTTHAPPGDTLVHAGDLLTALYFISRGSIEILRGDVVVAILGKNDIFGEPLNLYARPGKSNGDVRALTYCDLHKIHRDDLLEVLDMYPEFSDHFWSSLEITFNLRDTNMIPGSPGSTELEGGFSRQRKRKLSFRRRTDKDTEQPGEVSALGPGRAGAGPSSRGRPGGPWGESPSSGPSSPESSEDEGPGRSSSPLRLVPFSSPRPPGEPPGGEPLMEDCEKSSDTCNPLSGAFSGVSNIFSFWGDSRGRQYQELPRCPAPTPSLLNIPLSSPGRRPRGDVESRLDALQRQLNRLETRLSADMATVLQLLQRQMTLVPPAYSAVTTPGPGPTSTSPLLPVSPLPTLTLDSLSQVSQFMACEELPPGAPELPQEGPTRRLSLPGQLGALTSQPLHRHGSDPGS

Cytochrome P450 2C8 = molecular target: T1, Cytochrome P450 2C8 (Homo sapiens, UniProt P10632); assay: Inhibition of human CYP2C8 at 50 uM; format: ADME
T1 sequence (P10632 whole entry): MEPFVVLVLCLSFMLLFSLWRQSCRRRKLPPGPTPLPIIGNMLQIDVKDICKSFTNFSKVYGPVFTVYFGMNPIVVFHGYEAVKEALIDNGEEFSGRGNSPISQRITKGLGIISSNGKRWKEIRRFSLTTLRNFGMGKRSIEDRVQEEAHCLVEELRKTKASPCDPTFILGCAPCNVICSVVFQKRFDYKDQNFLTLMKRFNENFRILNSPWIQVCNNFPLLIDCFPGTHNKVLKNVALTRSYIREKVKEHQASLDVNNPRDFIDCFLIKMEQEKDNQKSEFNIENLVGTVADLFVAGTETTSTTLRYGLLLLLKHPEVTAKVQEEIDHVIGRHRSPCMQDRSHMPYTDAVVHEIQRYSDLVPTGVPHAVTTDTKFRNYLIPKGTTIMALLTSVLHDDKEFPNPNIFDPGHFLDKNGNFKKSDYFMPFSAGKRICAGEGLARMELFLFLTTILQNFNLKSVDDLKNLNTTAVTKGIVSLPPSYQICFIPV

Cytochrome P450 2D6 = Cytochrome P450 2D6 (Homo sapiens, UniProt P10635); assay: Inhibition of human CYP2D6 at 50 uM; format: ADME
Cytochrome P450 2D6, sequence (P10635 whole entry): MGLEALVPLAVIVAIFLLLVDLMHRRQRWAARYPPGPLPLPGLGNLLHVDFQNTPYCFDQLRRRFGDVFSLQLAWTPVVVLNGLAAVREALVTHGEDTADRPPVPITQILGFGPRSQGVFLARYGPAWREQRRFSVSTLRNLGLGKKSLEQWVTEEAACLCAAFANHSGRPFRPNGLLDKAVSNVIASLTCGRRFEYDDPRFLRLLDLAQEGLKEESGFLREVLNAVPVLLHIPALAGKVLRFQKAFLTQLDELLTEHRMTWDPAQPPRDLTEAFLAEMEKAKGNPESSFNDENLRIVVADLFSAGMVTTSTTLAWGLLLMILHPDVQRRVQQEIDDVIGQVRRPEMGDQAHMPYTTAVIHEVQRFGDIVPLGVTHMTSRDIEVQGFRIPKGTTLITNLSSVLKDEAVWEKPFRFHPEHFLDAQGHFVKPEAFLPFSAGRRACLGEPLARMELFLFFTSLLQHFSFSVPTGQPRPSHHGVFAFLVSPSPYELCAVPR

Cytochrome P450 2C19 = Cytochrome P450 2C19 (Homo sapiens, UniProt P33261); assay: Inhibition of human CYP2C19 at 50 uM; format: ADME
Cytochrome P450 2C19, sequence (P33261 whole entry): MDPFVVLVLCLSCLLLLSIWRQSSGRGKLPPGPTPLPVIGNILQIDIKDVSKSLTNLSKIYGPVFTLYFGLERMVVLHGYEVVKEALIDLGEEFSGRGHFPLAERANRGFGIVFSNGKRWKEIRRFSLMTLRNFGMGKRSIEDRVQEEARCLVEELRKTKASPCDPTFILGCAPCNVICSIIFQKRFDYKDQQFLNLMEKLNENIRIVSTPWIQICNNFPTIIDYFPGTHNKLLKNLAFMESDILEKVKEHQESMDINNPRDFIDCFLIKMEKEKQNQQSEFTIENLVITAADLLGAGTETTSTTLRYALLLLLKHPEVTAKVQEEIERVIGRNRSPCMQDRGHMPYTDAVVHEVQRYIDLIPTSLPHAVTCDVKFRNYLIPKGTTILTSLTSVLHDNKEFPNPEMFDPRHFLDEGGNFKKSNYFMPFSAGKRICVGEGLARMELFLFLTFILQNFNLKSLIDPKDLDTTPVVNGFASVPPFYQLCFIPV

[22] = molecular target: ATP-binding cassette sub-family C member 2 (Homo sapiens, UniProt Q92887); assay: Inhibition of ATPase activity of human MRP2 assessed as inorganic phosphate
[23] = molecular target: ATP-binding cassette sub-family C member 2 (Rattus norvegicus, UniProt Q63120); assay: Inhibition of ATPase activity of rat Mrp2 assessed as inorganic phosphate
ATP-binding cassette sub-family C member 2 (Rattus norvegicus, UniProt Q63120), sequence (Q63120 whole entry): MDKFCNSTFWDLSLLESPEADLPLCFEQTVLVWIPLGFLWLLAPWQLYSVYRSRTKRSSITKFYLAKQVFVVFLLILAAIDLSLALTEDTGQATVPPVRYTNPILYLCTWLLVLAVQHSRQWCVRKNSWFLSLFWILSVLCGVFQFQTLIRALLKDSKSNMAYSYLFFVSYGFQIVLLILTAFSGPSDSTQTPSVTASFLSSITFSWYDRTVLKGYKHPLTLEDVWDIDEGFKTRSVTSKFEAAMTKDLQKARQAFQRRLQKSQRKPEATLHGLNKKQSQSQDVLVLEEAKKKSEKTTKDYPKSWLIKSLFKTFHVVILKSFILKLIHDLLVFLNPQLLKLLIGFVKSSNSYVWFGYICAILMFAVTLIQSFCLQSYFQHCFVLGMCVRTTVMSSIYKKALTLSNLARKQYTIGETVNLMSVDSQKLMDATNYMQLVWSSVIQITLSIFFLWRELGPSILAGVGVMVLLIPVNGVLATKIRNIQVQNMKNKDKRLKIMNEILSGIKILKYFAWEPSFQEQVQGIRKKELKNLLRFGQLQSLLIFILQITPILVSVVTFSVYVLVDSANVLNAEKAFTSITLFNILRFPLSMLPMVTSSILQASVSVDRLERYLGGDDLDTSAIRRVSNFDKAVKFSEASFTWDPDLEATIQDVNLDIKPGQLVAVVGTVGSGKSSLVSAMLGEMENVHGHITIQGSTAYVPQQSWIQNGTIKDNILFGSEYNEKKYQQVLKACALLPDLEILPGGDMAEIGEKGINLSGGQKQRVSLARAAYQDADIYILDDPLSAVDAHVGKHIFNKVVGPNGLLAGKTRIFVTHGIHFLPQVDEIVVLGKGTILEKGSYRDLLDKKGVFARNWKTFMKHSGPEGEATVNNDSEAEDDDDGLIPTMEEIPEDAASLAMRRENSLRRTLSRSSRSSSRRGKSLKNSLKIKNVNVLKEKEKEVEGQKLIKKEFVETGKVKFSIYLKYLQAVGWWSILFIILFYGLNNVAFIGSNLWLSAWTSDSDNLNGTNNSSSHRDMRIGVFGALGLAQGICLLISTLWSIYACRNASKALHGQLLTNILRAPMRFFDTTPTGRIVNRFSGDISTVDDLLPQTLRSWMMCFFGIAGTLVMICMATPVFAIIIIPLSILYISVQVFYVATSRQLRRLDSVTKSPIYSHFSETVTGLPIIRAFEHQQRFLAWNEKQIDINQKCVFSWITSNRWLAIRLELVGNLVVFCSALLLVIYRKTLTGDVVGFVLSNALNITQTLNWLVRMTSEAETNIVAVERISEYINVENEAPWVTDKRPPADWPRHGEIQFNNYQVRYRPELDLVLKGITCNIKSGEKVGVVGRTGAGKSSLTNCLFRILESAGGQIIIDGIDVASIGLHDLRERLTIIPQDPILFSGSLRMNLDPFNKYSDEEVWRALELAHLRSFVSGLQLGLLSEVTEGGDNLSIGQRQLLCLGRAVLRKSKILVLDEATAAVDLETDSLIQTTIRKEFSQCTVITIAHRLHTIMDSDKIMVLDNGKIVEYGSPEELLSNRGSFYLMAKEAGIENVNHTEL

[24] = Clearance in Wistar rat at 10 mg/kg, iv; format: ADME, organism-based; set-up: dose 10 mg/kg, route intravenous; details: in vivo
DNA gyrase subunit B = DNA gyrase subunit B (Staphylococcus aureus, UniProt P0A0K8); assay: Inhibition of ATPase activity of Staphylococcus aureus GyrB
DNA gyrase subunit B, sequence (P0A0K8 whole entry): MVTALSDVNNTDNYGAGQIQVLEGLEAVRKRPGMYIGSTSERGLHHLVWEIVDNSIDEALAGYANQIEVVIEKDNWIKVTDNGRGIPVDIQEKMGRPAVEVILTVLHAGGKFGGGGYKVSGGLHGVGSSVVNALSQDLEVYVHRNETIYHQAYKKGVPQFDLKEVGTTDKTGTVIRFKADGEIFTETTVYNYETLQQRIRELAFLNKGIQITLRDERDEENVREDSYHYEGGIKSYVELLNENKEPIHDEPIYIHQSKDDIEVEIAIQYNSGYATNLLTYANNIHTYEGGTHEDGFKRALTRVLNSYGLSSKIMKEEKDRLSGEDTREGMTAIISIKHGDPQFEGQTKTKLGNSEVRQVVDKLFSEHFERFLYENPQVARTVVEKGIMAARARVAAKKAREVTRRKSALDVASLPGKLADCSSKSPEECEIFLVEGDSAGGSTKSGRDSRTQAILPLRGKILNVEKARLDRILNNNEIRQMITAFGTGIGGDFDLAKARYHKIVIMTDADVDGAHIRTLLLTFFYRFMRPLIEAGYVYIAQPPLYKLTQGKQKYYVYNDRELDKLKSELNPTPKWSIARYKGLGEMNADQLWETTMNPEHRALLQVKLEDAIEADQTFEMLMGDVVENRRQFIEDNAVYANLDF
In short: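 IC50 was determined against S. aureus GyrB in the routine screening assay. The enzyme concentration limits resolution below 10 nM.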

Staphylococcus aureus [25] = assay: Antimicrobial activity against methicillin-sensitive Staphylococcus aureus by broth microdilution/CLSI method; format: functional; details: Staphylococcus aureus; read-out: MIC
Staphylococcus aureus [26] = assay: Antimicrobial activity against methicillin, quinolone-resistant Staphylococcus aureus by broth microdilution/CLSI method; format: functional; details: Staphylococcus aureus; read-out: MIC
Moraxella catarrhalis = assay: Antimicrobial activity against Moraxella catarrhalis by broth microdilution/CLSI method; format: functional; details: Moraxella catarrhalis; read-out: MIC
Escherichia coli [27] = assay: Antimicrobial activity against wild-type Escherichia coli Eco523 by broth microdilution/CLSI method; format: functional; details: Escherichia coli, Eco523; read-out: MIC
Escherichia coli [28] = assay: Antimicrobial activity against Escherichia coli tolC- by broth microdilution/CLSI method; format: functional; details: Escherichia coli; read-out: MIC
[29] = Octanol-phosphate buffer distribution coefficient, log D of the compound at pH 7.4 by shake flask method; format: physicochemical
[30] = Percentage unbound in human plasma; format: ADME, cell-free
[31] = Solubility of the compound; format: physicochemical
[32] = Ratio of MIC for methicillin, quinolone-resistant Staphylococcus aureus to fraction unbound in human plasma; format: ADME
[33] = Percentage unbound in mouse plasma; format: ADME, cell-free
[34] = Clearance in CD1 mouse at 10 mg/kg, iv; format: ADME, organism-based; set-up: dose 10 mg/kg, route intravenous; details: in vivo
[35] = Percentage unbound in rat plasma; format: ADME, cell-free
[36] = Percentage unbound in dog plasma; format: ADME, cell-free, Canis lupus familiaris
[37] = Bioavailability in dog at 10 mg/kg, iv; format: ADME, organism-based, Canis lupus familiaris; details: plasma
[38] = Clearance in dog at 10 mg/kg, iv; format: ADME, organism-based, Canis lupus familiaris; set-up: dose 10 mg/kg, route intravenous; details: plasma

Compound: COC[C@H](C)NC(=O)c1nc(N2CC[C@@H](NC(=O)c3[nH]c(C)c(Cl)c3Cl)[C@@H](OC)C2)sc1C(=O)O [AZD-5099]
- inhibition (Staphylococcus aureus [1]): Dose-dependent effect
- fold change (FC) (Staphylococcus aureus [2]): 2
- deltalog10CFU (Staphylococcus aureus [3]): 1.51
- AUC [4]: 116 µg·h/mL
- MIC (Staphylococcus aureus [5]): 0.03 µg/mL (≈ 0.0547 µM)
- MIC90 (Staphylococcus aureus [6]): 0.06 µg/mL (≈ 0.109 µM)
- MIC90 (Staphylococcus aureus [7]): 0.06 µg/mL (≈ 0.109 µM)
- MIC90 (Enterococcus faecalis): 0.015 µg/mL (≈ 0.0273 µM)
- MIC90 (Enterococcus faecium [8]): 0.06 µg/mL (≈ 0.109 µM)
- MIC90 (Enterococcus faecium [9]): 0.06 µg/mL (≈ 0.109 µM)
- MIC90 (Haemophilus influenzae): 0.25 µg/mL (≈ 0.456 µM)
- MIC (Staphylococcus aureus [10]): 0.016 µg/mL (≈ 0.0292 µM)
- MIC (Staphylococcus aureus [11]): 0.25 µg/mL (≈ 0.456 µM)
- MIC (Staphylococcus aureus [12]): 0.06 µg/mL (≈ 0.109 µM)
- MIC (Staphylococcus aureus [13]): 0.5 µg/mL (≈ 0.912 µM)
- MIC (Staphylococcus aureus [14]): 0.016 µg/mL (≈ 0.0292 µM)
- MIC (Staphylococcus aureus [15]): 0.13 µg/mL (≈ 0.237 µM)
- MIC (Staphylococcus aureus [16]): 0.5 µg/mL (≈ 0.912 µM)
- MIC (Staphylococcus aureus [17]): 0.5 µg/mL (≈ 0.912 µM)
- Ratio (Staphylococcus aureus [18]): 16
- Ratio (Staphylococcus aureus [19]): 16
- Ratio (Staphylococcus aureus [20]): 16
- inhibition (INH) [21]: Not Active
- inhibition (INH) (Cytochrome P450 2C8): Not Active
- inhibition (INH) (Cytochrome P450 2D6): Not Active
- inhibition (INH) (Cytochrome P450 2C19): Not Active
- IC50 [22]: 59 µM
- IC50 [23]: 200 µM
- clearance [24]: 4 mL/min/kg
- IC50 (DNA gyrase subunit B): < 0.01 µM
- MIC (Staphylococcus aureus [25]): 0.036 µg/mL (≈ 0.0656 µM)
- MIC (Staphylococcus aureus [26]): 0.057 µg/mL (≈ 0.104 µM)
- MIC (Moraxella catarrhalis): < 0.008 µg/mL
- MIC (Escherichia coli [27]): 24 µg/mL (≈ 43.8 µM)
- MIC (Escherichia coli [28]): 0.94 µg/mL (≈ 1.71 µM)
- logD [29]: 1.4
- fraction unbound [30]: 0.025
- solubility [31]: 960 µM (≈ 527 µg/mL)
- Ratio [32]: 2.3
- fraction unbound [33]: 0.047
- clearance [34]: 10 mL/min/kg
- fraction unbound [35]: 0.034
- fraction unbound [36]: 0.062
- bioavailability [37]: 96%
- clearance [38]: 0.64 mL/min/kg
